# Assay results: ChEMBL document CHEMBL1135896, “Synthesis and notable antimalarial activity of acyclic peroxides, L-(alkyldioxy)-L-(methyldioxy)cyclododecanes” (J Med Chem, 2002)
# Tests used:
# FM3A [1] = assay: Mammalian cell cytotoxicity assessed against mouse mammary tumor FM3A cells; type: functional, cell-based
# Outline: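 Mouse mammary tumor FM3A cells in culture used as a mammalian cytotoxicity control; EC50 determined by a previously reported protocol. Selectivity is the mean EC50 for FM3A cells divided by the mean EC50 for P. falciparum.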
# Plasmodium falciparum = assay: (§1) In vitro antimalarial activity against Plasmodium falciparum; type: functional, organism-based
# FM3A [2] = assay: as §1; type: functional
# Mus musculus [3] = assay: In vivo 50% effective dose tested against Plasmodium berghei NK65 infected mice (Mus musculus), after oral administration.; type: functional
# Outline: (§2)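 Mice infected with P. berghei, in groups of five, were given the compounds orally in olive oil at various concentrations. Dosing was once daily on days 0–3. Parasitemia was determined on day 4, and ED values were derived by a previously reported protocol.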
# Mus musculus [4] = assay: In vivo 90% effective dose tested against Plasmodium berghei NK65 infected mice (Mus musculus), after intraperitoneal administration; type: functional; details: ip
# Outline: (§3)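 Mice infected with P. berghei, in groups of five, were given the compounds intraperitoneally in olive oil at various concentrations. Dosing was once daily on days 0–3. Parasitemia was determined on day 4, and ED values were derived by a previously reported protocol.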
# Mus musculus [5] = assay: In vivo 90% effective dose tested against Plasmodium berghei NK65 infected mice (Mus musculus), after oral administration.; type: functional; outline: as §2
# Mus musculus [6] = assay: In vivo 50% effective dose tested against Plasmodium berghei NK65 infected mice (Mus musculus), after intraperitoneal administration; type: functional; details: ip; outline: as §3
# Mus musculus [7] = assay: In vivo […] effective dose tested against Plasmodium berghei NK 65 infected mice (Mus musculus), after intraperitoneal administration; type: functional; details: ip; outline: as §3
structure (smiles),measurement,setting,value
CCOC(C)OOC1(OOC)CCCCCCCCCCC1 (stereo unspecified),EC50,FM3A [1],12 µM
same,EC50,Plasmodium falciparum,0.29 µM
same,Selectivity ratio,FM3A [2],41
COOC1(OOC(C)(C)OC)CCCCCCCCCCC1,EC50,FM3A [1],7.3 µM
same,EC50,Plasmodium falciparum,0.24 µM
same,Selectivity ratio,FM3A [2],30
C=C(C)COOC1(OOC)CCCCCCCCCCC1,EC50,FM3A [1],17 µM
same,EC50,Plasmodium falciparum,1.3 µM
same,Selectivity ratio,FM3A [2],13
COOC1(OOCCCCCCI)CCCCCCCCCCC1,EC50,FM3A [1],86 µM
same,EC50,Plasmodium falciparum,0.74 µM
same,Selectivity ratio,FM3A [2],116
C=C(C)COOC1(OOCC(=C)C)CCCCCCCCCCC1,EC50,FM3A [1],38 µM
same,EC50,Plasmodium falciparum,1.5 µM
same,Selectivity ratio,FM3A [2],25
COOC1(OOC)CCCCCCCCCCC1,EC50,FM3A [1],1.5 µM
same,ED50,Mus musculus [3],30 mg/kg
same,ED90,Mus musculus [4],20 mg/kg
same,ED90,Mus musculus [5],60 mg/kg
same,EC50,Plasmodium falciparum,0.086 µM
same,Selectivity ratio,FM3A [2],17
same,ED50,Mus musculus [6],13 mg/kg
CCCOOC1(OOCCC)CCCCCCCCCCC1,EC50,FM3A [1],12 µM
same,EC50,Plasmodium falciparum,1.8 µM
same,Selectivity ratio,FM3A [2],7
CCCCC(CCCC)(OC)OOCC,EC50,FM3A [1],> 48 µM
same,EC50,Plasmodium falciparum,8.6 µM
same,Selectivity ratio,FM3A [2],>6
CCCCOOC1(OOCCCC)CCCCCCCCCCC1,EC50,FM3A [1],8.5 µM
same,EC50,Plasmodium falciparum,2.1 µM
same,Selectivity ratio,FM3A [2],4
COOC1(OOCCCCCCO)CCCCCCCCCCC1,EC50,FM3A [1],1.6 µM
same,ED90,Mus musculus [4],60 mg/kg
same,EC50,Plasmodium falciparum,0.072 µM
same,Selectivity ratio,FM3A [2],22
same,ED50,Mus musculus [6],30 mg/kg
COOC1(OOCCCCCCOC2CCOCC2)CCCCCCCCCCC1,EC50,FM3A [1],7.6 µM
same,EC50,Plasmodium falciparum,0.9 µM
same,Selectivity ratio,FM3A [2],8
C=CCOOC1(OOCC=C)CCCCCCCCCCC1,EC50,FM3A [1],14 µM
same,EC50,Plasmodium falciparum,1.6 µM
same,Selectivity ratio,FM3A [2],9
CCCOOC1(OC)CCCCCCCCCCC1,EC50,FM3A [1],> 37 µM
same,EC50,Plasmodium falciparum,0.62 µM
same,Selectivity ratio,FM3A [2],>60
COOC1(OOCCC(=O)O)CCCCCCCCCCC1,EC50,FM3A [1],0.45 µM
same,EC50,Plasmodium falciparum,5 µM
COOC1(OOCCC(=O)OC)CCCCCCCCCCC1,EC50,FM3A [1],1.4 µM
same,EC50,Plasmodium falciparum,0.23 µM
same,Selectivity ratio,FM3A [2],6
C=C(C)COOC(CCCC)(CCCC)OOC,EC50,FM3A [1],15 µM
same,EC50,Plasmodium falciparum,1.6 µM
same,Selectivity ratio,FM3A [2],9
COOC1(OOCCCc2ccccc2)CCCCCCCCCCC1,EC50,FM3A [1],34 µM
same,EC50,Plasmodium falciparum,1 µM
same,Selectivity ratio,FM3A [2],34
C=CCCOOC1(OOC)CCCCCCCCCCC1,EC50,FM3A [1],6 µM
same,EC50,Plasmodium falciparum,0.38 µM
same,Selectivity ratio,FM3A [2],16
COOC1(OOCCCCCC(=O)O)CCCCCCCCCCC1,EC50,FM3A [1],14 µM
same,EC50,Plasmodium falciparum,0.27 µM
same,Selectivity ratio,FM3A [2],52
CCCCOOC1(OOC)CCCCCCCCCCC1,EC50,FM3A [1],20 µM
same,ED90,Mus musculus [4],80 mg/kg
same,EC50,Plasmodium falciparum,0.22 µM
same,Selectivity ratio,FM3A [2],91
same,ED50,Mus musculus [6],35 mg/kg
CCOOC1(OOCC)CCCCCCCCCCC1,EC50,FM3A [1],10 µM
same,ED50,Mus musculus [7],64 mg/kg
same,EC50,Plasmodium falciparum,0.2 µM
same,Selectivity ratio,FM3A [2],50
same,ED50,Mus musculus [6],41 mg/kg
CCOOC1(OC)CCCCCCCCCCC1,EC50,FM3A [1],26 µM
same,EC50,Plasmodium falciparum,0.23 µM
same,Selectivity ratio,FM3A [2],113
same,ED50,Mus musculus [6],> 100 mg/kg
COOC1(OC)CCCCCCCCCCC1,EC50,FM3A [1],19 µM
same,ED90,Mus musculus [4],68 mg/kg
same,EC50,Plasmodium falciparum,0.08 µM
same,Selectivity ratio,FM3A [2],238
same,ED50,Mus musculus [6],30 mg/kg
C[C@@H]1CC[C@H]2[C@@H](C)C(=O)O[C@@H]3O[C@@]4(C)CC[C@@H]1[C@]32OO4 [ARTEMISININ],ED50,Mus musculus [3],13 mg/kg
same,ED90,Mus musculus [4],32 mg/kg
same,ED90,Mus musculus [5],89 mg/kg
same,Selectivity ratio,FM3A [2],1000
same,ED50,Mus musculus [6],5.4 mg/kg
